Only some compounds are listed: those with a hit (about 0.9% of all), similar ones and a draw of the others.
DAGLB inhibitor – diacylglycerol lipase beta (human) inhibition | HEK293T DAGLB membrane lysate, EnzChek fluorogenic substrate | AID 504411 | inhibition, % at 5.17 µM | Q8NCG7 | 0.059% of 340,000 active; in the data active means inhibition above about 34%;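 further: 0% = enzyme with vehicle and 100% = wells lacking enzyme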
Target sequence (Q8NCG7 whole entry, looked up): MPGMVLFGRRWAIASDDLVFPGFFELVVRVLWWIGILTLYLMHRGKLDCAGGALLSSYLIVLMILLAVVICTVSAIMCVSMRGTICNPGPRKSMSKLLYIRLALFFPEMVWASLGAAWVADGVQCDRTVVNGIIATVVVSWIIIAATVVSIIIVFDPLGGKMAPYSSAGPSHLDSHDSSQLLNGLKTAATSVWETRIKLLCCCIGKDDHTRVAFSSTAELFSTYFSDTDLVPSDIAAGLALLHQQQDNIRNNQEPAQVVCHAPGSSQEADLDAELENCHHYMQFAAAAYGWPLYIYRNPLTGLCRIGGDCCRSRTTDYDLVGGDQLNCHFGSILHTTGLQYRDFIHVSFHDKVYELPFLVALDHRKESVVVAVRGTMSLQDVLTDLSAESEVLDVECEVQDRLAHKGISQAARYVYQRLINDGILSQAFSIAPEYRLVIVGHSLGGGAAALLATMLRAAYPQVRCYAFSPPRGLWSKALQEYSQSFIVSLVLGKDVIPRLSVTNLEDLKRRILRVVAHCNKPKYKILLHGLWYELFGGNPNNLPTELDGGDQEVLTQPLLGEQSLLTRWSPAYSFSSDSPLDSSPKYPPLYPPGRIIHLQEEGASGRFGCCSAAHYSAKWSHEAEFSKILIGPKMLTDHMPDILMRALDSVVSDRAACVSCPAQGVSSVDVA
Tn6 DDE FP – inhibitors of Tn6 peptide binding to human fibrin DD(E) | P02675 | Fibrin DD(E) TRITC-Tn6 fluorescence polarization displacement | inhibition, % at 8.3 µM | 0.21% of 370,000 active;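 active means inhibition above a per-campaign cutoff: mean of compounds within control limits plus 3 SD, cut at about 15% in these data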;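 further: 0% = median of all compound wells on the plate and 100% = blocking peptide control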
Tn7 DDE FP – disrupts Tn7 cyclic peptide binding to fibrin D-Dimer-E complex. P02675. FP displacement of FITC-Tn7 peptide from fibrin DD(E); 0% = median of compound wells per plate. inhibition, % at 8.3 µM. 0.13% of 370,000 active;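 active means inhibition above the mean of compounds falling within the control limits plus 3 SD of them, cut at about 14% in these data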;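 further: 0% = plate median of compound wells and 100% = 10 µM Aha-Tn7 peptide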
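Also added: labelled Tn7 tracer, 0.1 µM; Assay system: human fibrin DD(E) protein; Amount: 2 µM fibrin DD(E); Schedule: 10 min compound pre-incubation, 3 h probe incubation at room temperature; Repeats: one replicate per compound; Read-out basis: percent inhibition; Measured by: fluorescence polarization of the labelled Tn7 tracer.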
MT1-MMP act inh – inhibitors of human MT1-MMP activation; HT1080 RFP-PRO-GFP cells, GFP/RFP ratio fluorescence, overnight; percent of plate control window, DMSO zero; GFP/RFP ratio change, % at 20 µM; 0.061% of 360,000 active;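 active means GFP/RFP ratio change of at least 30% with cell ATP level not reduced by more than half and red fluorescence within 50% of control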
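system = RFP-PRO-GFP reporter HT1080 cells | dosing = 20 µM single dose, 1% DMSO | timing = overnight cell settling, then overnight compound exposure, 37 °C, 5% CO2 | read-out basis = GFP/RFP fluorescence ratio | controls = DMSO and RFP-L50D-GFP cell wells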
SKN-1 inh – blocks SKN-1 activity in C. elegans. inhibition, % at 21.8 µM. 0.49% of 360,000 active. AID 624304. C. elegans VP596 Pgst-4::GFP/RFP ratio, acrylamide-induced, 24 h;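 active means interference check ratio from 0.5 to 1.5 plus GFP to RFP signal ratio inhibition reaching or exceeding a fixed threshold, cut at about 30% in these data, passing the limit was not always enough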
PolyA inhibitor – inhibitors of polyadenylation in S. cerevisiae. S. cerevisiae SKY197-pL101 polyadenylation reporter, beta-gal luminescence; efflux-impaired pdr1/pdr3 knockout yeast; score 100 = 6 SD above DMSO. 0.02% of 300,000 active. activity score, % at 12 µM;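 active means lowest replicate activity score at least 50, where 100 means six control SD above control mean; inconclusive means lowest score under 50 but half or more replicates reach 50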;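 further: yeast exposed to compound for 9 h at 30 °C; higher score means more reporter readthrough which indicates perturbed polyadenylation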
* = called active by the depositor; ? = inconclusive; . = no result shown.

SMILES | DAGLB inhibitor | Tn6 DDE FP | Tn7 DDE FP | MT1-MMP act inh | SKN-1 inh | PolyA inhibitor
COC(=O)CN1C(=O)S/C(=C/c2ccc(N3CCCCC3)o2)C1=O | -27.2 | -3.1 | -1.9 | -214.7 | -0.4 | -34.4
FC(F)(F)c1ccccc1Cc1c(-c2ccccc2)nc2ccc(Br)cn12 | . | -4.2 | -6.4 | 1.6 | 48.3* | .
CC(=O)Nc1ccc(S(=O)(=O)Nc2cccc3[nH]ncc23)cc1 | 1.5 | -2.9 | -1.1 | -2.9 | 1.8 | 13.3
Nc1ccc2nc3c(=O)n(CCc4ccccc4)c(=O)[nH]c3nc2c1 | . | -0.5 | 8.2 | -142.5 | -22.7 | 10.5
CCNC1=C(Cl)C(=O)c2ccccc2C1=O | 14.9 | -6.7 | -2.0 | 16.8 | 36.6* | 6.2
COc1ccc(C2(c3ccc(OC)cc3)NC(=O)N(CC(=O)NC3CCS(=O)(=O)C3)C2=O)cc1 (centres undefined) | 2.6 | 6.8 | 8.3 | -3.8 | 40.3* | .
S=C(NCc1ccccn1)Nc1cccc(Cl)c1 | 1.8 | 3.1 | 6.2 | -6.7 | 12.7 | 2.8
O=C(/C=C/c1cccs1)c1ccc(Br)cc1 | -6.3 | 4.0 | -4.8 | -2.7 | 37.2* | -5.4
COc1ccc(CCNC(=O)CSc2nc3[nH]ncc3c(=O)n2-c2ccc(Br)cc2)cc1OC | 1.3 | 10.0 | 4.3 | 2.3 | 8.7 | 10.1
CSc1ccc(/C=N/N2CCN(Cc3ccc(Cl)cc3)CC2)cc1 | -14.9 | -1.4 | 0.6 | 2.5 | 55.4* | -0.5
O=C1c2ccccc2CCc2ccc(Br)cc21 | -5.8 | 6.5 | -5.0 | -1.4 | 35.8* | .
CCC(C)[C@H](NC(=O)C1COC(O)([C@H](Cc2ccccc2)NC(=O)[C@@H](NC(=O)OCc2ccccc2)C(C)C)CN1C)C(=O)N[C@H](C(=O)OC)C(C)C (some centres undefined) | . | -3.3 | 4.8 | . | . | .
Oc1ccccc1-c1csc(-c2ccccc2)n1 | -10.7 | -4.5 | -5.3 | -16.4 | 19.4 | -35.3
Cc1cccc(N2C(=O)CN(Cc3sccc3C)C2=S)c1 | -9.6 | 2.0 | -0.9 | 3.6 | -4.6 | 0.8
CC(C)c1ccc(NC(=O)NCc2cccnc2)cc1 | 0.3 | 2.4 | -3.9 | 3.0 | 38.9* | 18.1
Oc1ccc(C2CNCCc3c2cc(O)c(O)c3Cl)cc1 (centres undefined) | 0.1 | 7.3 | -0.6 | -1.3 | 5.1 | 22.2
COc1ccccc1N1CCN(C(=O)CCNS(=O)(=O)c2ccc(Br)s2)CC1 | 0.5 | -0.1 | -5.0 | -4.5 | 5.3 | 91.0*
Cc1ccc(-n2cc(-c3ccccc3)c3c(=O)[nH]cnc32)cc1 | 3.6 | -1.3 | 1.3 | -1.8 | -5.1 | -6.9
COC(=O)[C@H](C(C)C)N(CCc1cn(Cc2ccc(C)cc2)nn1)S(=O)(=O)c1ccc(F)cc1Br | . | -6.1 | 5.2 | . | . | .
C=CCn1c(COc2ccccc2)nnc1SCC(=O)Nc1ccc(S(=O)(=O)Nc2cc(C)nc(C)n2)cc1 | . | -7.0 | 7.7 | . | . | .
CS(=O)(=O)c1nc(-c2ccc(Br)cc2)cs1 | . | -4.8 | 2.5 | . | . | .
O=C(Nc1ccc2c(c1)CN(C(=O)Nc1ccc(F)cc1)CC2)c1ccccn1 | -2.1 | -5.0 | -3.8 | -2.6 | 38.5* | .
CCOc1ccc2nc(N(CCN(C)C)C(=O)c3cc4ccccc4cc3OC)sc2c1 | 0.3 | . | . | -3.8 | 38.0* | -0.8
COc1ccc(S(=O)(=O)Nc2cc3c4c(oc3c3ccccc23)CC(C)(C)CC4=O)cc1 | 1.0 | -9.4 | -3.0 | -26.0 | 35.0* | -11.5
Cc1ccccc1NC(=O)C[C@H]1CC[C@H]2[C@@H](COc3ccc(NC(=O)Nc4ccccc4)cc3C(=O)N2C)O1 | . | -4.0 | -0.2 | . | . | .
SMILES | DAGLB inhibitor | Tn6 DDE FP | Tn7 DDE FP | MT1-MMP act inh | SKN-1 inh | PolyA inhibitor
c1ccc(-c2csc(-c3ccncc3)n2)cc1 | 0.1 | -3.2 | -1.1 | -1.3 | 69.8* | -15.8
c1ccc2sc(-c3ccncc3)nc2c1 | -4.0 | 10.7 | 2.3 | 1.5 | 38.6* | -8.7
COCCCNC(=O)COc1ccc2oc3c(c2c1)CCCC3 | 0.7 | -4.2 | 1.2 | 0.5 | 36.0* | -15.9
N#CC(=Cc1ccncc1)c1ccccc1 | -1.3 | 9.7 | 4.9 | 0.2 | 23.0 | .
CC(C)=CCC/C(C)=C/CNCC(=O)N1c2ccccc2[C@]2(c3ccccc3)C[C@@H]3C(=O)N(C/C=C(\C)CCC=C(C)C)CC(=O)N3[C@H]12 | . | -0.4 | -2.0 | . | . | .
COc1ccc(C(=O)NCCn2ccc3ccccc32)cc1 | -2.7 | -4.3 | 0.5 | 5.6 | -3.0 | -21.9
O=C(NCc1ccc(C(F)(F)F)cc1)c1ccc(-c2ccc(F)c(F)c2)c2ccoc12 | . | 1.4 | 3.0 | 1.0 | -1.6 | .
O=C(COC(=O)Cc1cccs1)Nc1ccc(OC(F)(F)F)cc1 | -1.7 | 88.4* | 6.3 | 6.0 | -2.3 | 8.1
CC(=O)N1CCc2cc(Br)c(S(=O)(=O)CCC(=O)N3CCN(c4ccccn4)CC3)cc21 | . | 5.8 | 2.2 | . | . | .
O=C(Nc1ccc(CN2CCOCC2)cc1)c1cc2ccccc2o1 | -1.5 | -4.5 | -3.0 | -1.6 | 56.2* | -44.7
CC(CCN1CCC(C(O)(c2ccccc2)c2ccccc2)CC1)Oc1ccc(F)cc1 (centres undefined) | . | 0.8 | -8.7 | . | . | .
COc1cc2nc(C3CC3)n(NC(=O)c3ccc(Cl)cc3)c(=O)c2cc1OC | -3.6 | -3.5 | -4.1 | 0.5 | 36.9* | .
CC[C@H]1/C(=C/c2ccccc2)N2C(=O)C[C@H](c3ccccc3)N=C2N1C | . | -0.4 | -6.7 | . | . | .
CCc1ccc(N/C(SC)=C(/C#N)C(N)=O)cc1 | 2.3 | . | . | 0.3 | 19.9 | 11.6
O=C1NC(=O)C2(N1)c1ccccc1-c1ccccc12 | -4.0 | 4.2 | 3.6 | 1.9 | 0.1 | .
Oc1ccc(/C=C/c2ccc3ccccc3n2)cc1 | -0.4 | -7.5 | 1.7 | -1.3 | 25.2 | -18.9
CCOc1ccc2nc(N=NC3=C(O)CC(C)(C)CC3=O)sc2c1 | 6.1 | -4.7 | 8.2 | 11.4 | 35.3* | -22.8
CCOc1cc(CNCc2ccccc2)ccc1OCc1ccc(Cl)cc1 | -5.3 | -2.8 | 4.2 | -1.0 | 30.0 | -18.6
O=C(O)c1cc(=O)c2c(Cl)cc(Cl)cc2[nH]1 | 2.1 | -2.8 | -8.2 | -1.2 | -19.8 | 1.2
O=C(OCC#CCSc1nnc(-c2ccccc2F)o1)c1ccc(F)cc1 | . | 2.3 | 8.7 | . | . | .
COc1ccccc1-c1c(C(F)(F)F)oc2cc(OC(=O)c3cccc([N+](=O)[O-])c3C)ccc2c1=O | 0.0 | 5.5 | -0.2 | 3.5 | 35.8* | -3.2
CCOC(=O)C1=C(CSc2nc(-c3ccccc3)ccc2C#N)OC(N)=C(C#N)C1c1cccnc1 (centres undefined) | -1.6 | -3.9 | -2.0 | -70.3 | 27.2 | 0.2
COCC#Cc1ccc(CC[C@H]2O[C@H]3CC[C@@H](CO)O[C@H]3C[C@H]2n2cc(C(C)(C)O)nn2)cc1 | . | -4.0 | -2.3 | . | . | .
O=S(=O)(c1ccc(F)cc1)n1ccc(-c2cccc(OCc3c(F)cccc3Cl)c2)n1 | -13.2 | 7.5 | -10.9 | -5.6 | 41.9* | 2.3

Bioassay records: PubChem, several laboratories
